Published values from different studies.
Each line is one published result; the experiments were not run side by side.
Calcitonin-gene-related peptide receptor, CALCRL/RAMP1: Calcitonin-gene-related peptide receptor, CALCRL/RAMP1 (Homo sapiens, UniProt O60894+Q16602)
CDK7 with cyclin H: Cyclin-dependent kinase 7, with cyclin H (CDK7, Homo sapiens, UniProt P50613)
HTR1B: 5-hydroxytryptamine receptor 1B (HTR1B, Homo sapiens, UniProt P28222)

Oc1cccc(Nc2nc(-c3ccc(F)cc3F)cs2)c1
inhibition (Calcitonin-gene-related peptide receptor, CALCRL/RAMP1; cell-free assay; 10 µM): 3%

Nc1nccc(-c2c[nH]c3ccc(Br)cc23)n1
inhibition (CDK7 with cyclin H; enzyme activity, inhibitor, ADP detection; 10 µM): -32%

O=C(c1ccc(Cl)cc1)N(Cc1ccccc1)C1CCCCC1
inhibition (Calcitonin-gene-related peptide receptor, CALCRL/RAMP1; cell-free assay; 10 µM): -20.2%

O=C(CSc1nc2nccnc2c(=O)n1CCc1ccccc1)Nc1nccs1
inhibition (Phosphatidylinositol 4-phosphate 5-kinase type-1 beta (PIP5K1B, Homo sapiens, UniProt O14986); enzyme activity, inhibitor; 10 µM): 13%

CCN(CC)c1ccc(C2Nc3ccc(C(=O)c4ccccc4)cc3NC3=C2C(=O)CC(C)(C)C3)cc1 (centres unmarked)
inhibition (HTR1B; ligand displacement, radioligand; 10 µM): 6%

CC(/C=C/C=C(\C)C(=O)O)=C\C=C\C=C(C)\C=C\C=C(/C)C(=O)O
inhibition (CDK7 with cyclin H; enzyme activity, inhibitor, ADP detection; 10 µM): 38.3%

O=C(c1ccc(F)cc1)N(Cc1ccccc1)C1CCCCC1
inhibition (Prostaglandin E2 receptor EP4 subtype (PTGER4, Homo sapiens, UniProt P35408); cell-free assay; 10 µM): 6%

CCN(CC)c1ccc(C2=NNC(=O)CC2C)cc1[N+](=O)[O-] (centres unmarked)
inhibition (3',5'-cyclic-AMP phosphodiesterase 4D (PDE4D, Homo sapiens, UniProt Q08499); enzyme activity, inhibitor; 0.1 µM): 20%

N#Cc1cc(Cn2c(N3CCCC3)nc3ccccc32)ccc1F
inhibition (HTR1B; ligand displacement, radioligand; 10 µM): -19.3%

C=C(C)[C@@H](CC=C(C)C)C[C@@]12C[C@@H](CC=C(C)C)C(C)(C)[C@@](CC=C(C)C)(C(=O)C(C(=O)c3ccc(O)c(O)c3)=C1O)C2=O
inhibition (CDK7 with cyclin H; enzyme activity, inhibitor, ADP detection; 10 µM): 25.8%

CC(CN(C)C)C(Oc1cccc2ccccc12)c1cccs1 (centres unmarked)
inhibition (Sodium-dependent dopamine transporter (Slc6a3, Rattus norvegicus, UniProt P23977); ligand displacement, radioligand; 10 µM, cell membranes): < 70%

Cc1ccc(CNC(=O)[C@H](CCc2ccccc2)NC(=O)[C@H](CCc2ccccc2)NC(=O)[C@H](CCc2ccccc2)NC(=O)c2cnc(C)cn2)cc1
inhibition (Calpain-1 catalytic subunit (CAPN1, Homo sapiens, UniProt P07384); enzyme activity, inhibitor; 100 µM): -9%

COc1cc(NC(C)=O)c(Cl)cc1C(=O)Nc1nccs1
inhibition (HTR1B; ligand displacement, radioligand; 10 µM): -0.8%

O=C(/C=C/C=C/c1ccc2c(c1)OCO2)N1CCCCC1
inhibition (CDK7 with cyclin H; enzyme activity, inhibitor, ADP detection; 10 µM): 39.4%

CN(C)C1CCN(CC#Cc2nn(C3CCCC3)c3nc(NCc4ccccc4)ncc23)C1 (centres unmarked)
inhibition (Mitogen-activated protein kinase 1 (MAPK1, Homo sapiens, UniProt P28482); enzyme activity, inhibitor, FRET; 0.1 µM): 2%

Oc1ccc(/C=C/c2cc(O)cc(O)c2)cc1
inhibition (CDK7 with cyclin H; enzyme activity, inhibitor, ADP detection; 10 µM): 40%

CC(=O)c1nn(CC(=O)N2C[C@H](F)C[C@H]2C(=O)Nc2cccc(Br)n2)c2ccc(-c3cnc(C)nc3)cc12
inhibition (Prothrombin (F2, Homo sapiens, UniProt P00734); enzyme activity, inhibitor; 10 µM): 1.2%
